An excerpt weighted towards active compounds, which were near 3.5% of everything screened.
RGS4 inh: RGS4 inhibitors, primary screen, cell-based, HEK293 M3R inducible RGS4, calcium flux; Fluo-4 calcium flux; stronger effect = higher value; triggered by carbachol at its EC20; B-score at 10 µM; 310,000 compounds, 0.45% hits; AID 463165, 2010;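 active = B-score, a plate-corrected calcium signal, over three deviations above library mean, with baseline fluorescence within five deviations of library mean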;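 also: RGS4 expression induced by doxycycline in cells with stable M3 receptor; B-score is computed from the integrated fluorescence ratio over baseline after carbachol; higher B-score means a larger calcium signal and so more RGS4 inhibition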
Target sequence (P49798 whole entry, looked up): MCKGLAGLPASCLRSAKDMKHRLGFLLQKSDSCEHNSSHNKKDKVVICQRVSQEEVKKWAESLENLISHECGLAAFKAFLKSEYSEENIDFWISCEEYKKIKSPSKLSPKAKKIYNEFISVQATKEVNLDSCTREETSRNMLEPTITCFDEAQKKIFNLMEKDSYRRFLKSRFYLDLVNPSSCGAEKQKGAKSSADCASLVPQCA
MrgX1 antagonist: antagonists of human MrgX1 receptor, primary screen, HEK293 cells, Fluo-4 calcium flux; Mas-related G-protein coupled receptor member X1 (Homo sapiens), Q96LB2; BAM8-22 antagonism; stronger effect = lower value; B-score at 10 µM; 310,000 compounds, 1.3% hits; AID 588676, 2011;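 active = calcium-response B-score plate-corrected more than 3 library SD below zero, starting fluorescence within 5 deviations, no agonist response on first addition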;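 also: peak minus trough fluorescence over baseline after final BAM8-22 challenge near maximal dose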
Target sequence (Q96LB2 whole entry, looked up): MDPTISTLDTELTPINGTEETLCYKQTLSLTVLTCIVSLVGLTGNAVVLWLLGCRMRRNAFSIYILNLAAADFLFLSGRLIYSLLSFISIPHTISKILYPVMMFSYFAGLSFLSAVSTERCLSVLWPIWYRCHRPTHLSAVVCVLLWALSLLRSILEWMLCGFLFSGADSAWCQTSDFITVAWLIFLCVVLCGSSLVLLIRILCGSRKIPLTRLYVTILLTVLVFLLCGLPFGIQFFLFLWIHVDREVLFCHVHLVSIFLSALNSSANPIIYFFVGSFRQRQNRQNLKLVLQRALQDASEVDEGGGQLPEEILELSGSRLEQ
MrgX1 ag: agonists of human MrgX1 receptor, primary screen, HEK293 cells, Fluo-4 calcium flux. Fluo-4 calcium fluorescence, agonist mode; stronger effect = higher value. AID 588627, 2011. 310,000 compounds, 0.44% hits. B-score at 10 µM;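 active = calcium response B-score plate-corrected fluorescence ratio at least 3 library SD, with starting fluorescence B-score inside 5 SD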
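times = overnight plating, then 30 min 37 °C plus 30 min room-temperature dye loading | assay system = stable human MrgX1 HEK293 cell line | input = fifteen thousand cells per well | signal = kinetic calcium dye fluorescence, Fluo-4 NW | dosing = compound delivered in addition one of three | read-out = B-scored fluorescence response ratio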
MrgX1 allo act: positive allosteric modulators of MrgX1, primary screen, HEK293 cells, Fluo-4 calcium flux; Mas-related G-protein coupled receptor member X1 (Homo sapiens), Q96LB2; FDSS; stronger effect = higher value; B-score at 10 µM; 310,000 compounds, 0.63% hits; AID 588675, 2011;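 active = plate-corrected calcium response at least 3 library SD above typical, normal starting fluorescence, not activating the receptor alone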;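 also: compound read alongside a low EC10 to EC30 dose of BAM8-22 agonist; peak minus trough fluorescence over baseline measured at the second addition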
RGS4 act: RGS4 potentiators or activators, primary screen, cell-based, HEK293 M3R inducible RGS4, calcium flux; B-score at 10 µM; AID 463111, 2010; 310,000 compounds, 0.92% hits; carbachol calcium flux Fluo4; stronger effect = lower value;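 active = B-score of the integrated calcium signal more than 4 SD below the library mean, with starting fluorescence not abnormally high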;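 also: negative B-score means reduced calcium response which marks RGS4 activation or potentiation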
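test system = HEK293 cells with stable M3R and inducible RGS4 | schedule = recording 10 s baseline at 1 Hz, 100 s post-agonist | technique = Fluo4-AM (2 µM) calcium-flux fluorescence, kinetic read | measure = Agonist-evoked peak-minus-minimum fluorescence over baseline, integrated ratio, B score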
MrgX1 PAM conf: MrgX1 positive allosteric modulators, duplicate retest, confirmation, HEK293 cells, Fluo-4 calcium flux; shares compounds with MrgX1 allo act; Fluo-4 calcium fluorescence, FDSS; activation (ratio percentage), % at 10 µM; 1,200 compounds, 13% hits;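 active = ratio at least 3 SD above the weak peptide control, stable starting fluorescence, no direct agonism earlier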;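 also: compound followed by low BAM8-22 agonist challenge near EC20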
HEK293 Ca flux: nonspecific calcium signal in parental HEK293, confirmation, counter-screen for MrgX1 antagonist project, parental HEK293 cells, Fluo-4 calcium flux; Fluo-4 calcium fluorescence, FDSS; fluorescence ratio F(max-min)/F0 at 10 µM; 4,000 compounds, 2% hits; shares compounds with MrgX1 antagonist;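 active = duplicate-averaged calcium fluorescence ratio at least three times the standard deviation of buffer wells, a nonspecific response in parental cells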
HEK293 Ca counter: calcium response in parental HEK293 cells, primary screen, counter-screen for MrgX1 allosteric activator project, cell-based, Fluo-4 calcium flux, duplicate. shares compounds with MrgX1 antagonist. Fluo-4 fluorescence ratio; stronger effect = higher value. fluorescence ratio F(max-min)/F0 at 10 µM. 4,000 compounds, 0.4% hits;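 active = calcium fluorescence ratio, averaged over duplicates, at least 3 SD of the buffer-well ratio, meaning a nonspecific response in receptor-free cells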;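 also: untransfected parental HEK293 lacking MrgX1 used as counterscreen for MrgX1 allosteric activators; fluorescence change taken during the second addition on a kinetic imager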
HEK293 Ca cntr2: calcium response in parental HEK293 cells, primary screen, counter-screen for MrgX1 agonist project, cell-based, Fluo-4 calcium flux, duplicate, agonist mode; 4,000 compounds, 8.7% hits; shares compounds with MrgX1 antagonist; Fluo-4 calcium fluorescence (FDSS); stronger effect = higher value; fluorescence ratio F(max-min)/F0 at 10 µM; AID 624115, 2012;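 active = calcium fluorescence ratio at least three times the spread of buffer wells, meaning a non-specific response in parental cells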
The depositor's hits bear a star; ! = a repeat was not active.

What do the screens show for `CS(=O)(=O)c1ccc2nc(NC(=O)C3COc4ccccc4O3)sc2c1` (centres undefined)?
RGS4 inh: inactive; MrgX1 antagonist: inactive; MrgX1 ag: inactive; MrgX1 allo act: 6.6*; RGS4 act: inactive; MrgX1 PAM conf: inactive; HEK293 Ca flux: inactive; HEK293 Ca counter: inactive; HEK293 Ca cntr2: inactive

What do the screens show for `Cn1c(SCC(=O)Nc2ccc(C(N)=O)cc2)nc2c(c1=O)SCC2`?
RGS4 inh: inactive; MrgX1 antagonist: inactive; MrgX1 ag: inactive; MrgX1 allo act: inactive; RGS4 act: inactive

How did COC(=O)c1ccccc1NC(=O)C1CCCC1 do in these assays?
RGS4 inh: inactive; MrgX1 antagonist: inactive; MrgX1 ag: inactive; MrgX1 allo act: inactive; RGS4 act: inactive

What do the screens show for `CC[C@@]12C(=O)N(c3ccc(OC)cc3)C(=O)N1[C@H](c1ccc(Cl)cc1)[C@@H]1C(=O)N(C3CCCCC3)C(=O)[C@@H]12`?
RGS4 inh: inactive; MrgX1 antagonist: inactive; MrgX1 ag: inactive; MrgX1 allo act: inactive; RGS4 act: inactive

Results for CCc1nonc1NC(=O)COc1ccc(Cl)c(C)c1 ?
RGS4 inh: inactive; MrgX1 antagonist: inactive; MrgX1 ag: inactive; MrgX1 allo act: 12*; RGS4 act: inactive; MrgX1 PAM conf: inactive; HEK293 Ca flux: inactive; HEK293 Ca counter: inactive; HEK293 Ca cntr2: inactive

Results for CC(C)=CCc1c(O)c(CC=C(C)C)c2c(c1O)-c1cc(O)c(O)cc1CC2 ?
RGS4 inh: inactive; MrgX1 antagonist: inactive; MrgX1 ag: inactive; MrgX1 allo act: inactive; RGS4 act: inactive

What do the screens show for `CCOC(=O)/C(C#N)=C/c1cc2cc(C)c(C)cc2nc1Cl`?
RGS4 inh: inactive; MrgX1 antagonist: inactive; MrgX1 ag: inactive; MrgX1 allo act: inactive; RGS4 act: inactive

What do the screens show for `Cc1ccc(C(=O)NCCNS(=O)(=O)c2ccccc2[N+](=O)[O-])cc1`?
RGS4 inh: inactive; MrgX1 antagonist: inactive; MrgX1 ag: inactive; MrgX1 allo act: inactive; RGS4 act: inactive

Results for CCCOc1ccc(OCCCCNC(C)CC)cc1 (centres undefined) ?
RGS4 inh: inactive; MrgX1 antagonist: inactive; MrgX1 ag: inactive; MrgX1 allo act: inactive; RGS4 act: inactive

Results for CC(C)CCNc1nc(N)c([N+](=O)[O-])c(NCCO)n1 ?
RGS4 inh: inactive; MrgX1 antagonist: inactive; MrgX1 ag: inactive; MrgX1 allo act: inactive; RGS4 act: inactive

Results for COC(=O)c1ccccc1NC(=O)C1CCN(C(=O)Cc2ccccc2)CC1 ?
RGS4 inh: inactive; MrgX1 antagonist: inactive; MrgX1 ag: inactive; MrgX1 allo act: inactive; RGS4 act: inactive

What do the screens show for `COC(=O)c1cccc(NC(=O)c2ccc3c(c2)C(=O)N(Cc2cccnc2)C3=O)c1`?
RGS4 inh: inactive; MrgX1 antagonist: inactive; MrgX1 ag: inactive; MrgX1 allo act: inactive; RGS4 act: inactive

What do the screens show for `FC(F)(F)c1cccc(CN2CCC(c3cc(-c4cccs4)n[nH]3)CC2)c1`?
RGS4 inh: inactive; MrgX1 antagonist: inactive; MrgX1 ag: inactive; MrgX1 allo act: inactive; RGS4 act: inactive

What do the screens show for `Nc1nc(Br)c2c(F)cccc2c1-c1ccc(Cl)cc1`?
RGS4 inh: inactive; MrgX1 antagonist: inactive; MrgX1 ag: inactive; MrgX1 allo act: 8.3*; RGS4 act: inactive; MrgX1 PAM conf: inactive; HEK293 Ca flux: inactive; HEK293 Ca counter: inactive; HEK293 Ca cntr2: inactive

How did O=C(NC(Nc1nc2ccc([N+](=O)[O-])cc2s1)(C(F)(F)F)C(F)(F)F)c1cccnc1 do in these assays?
RGS4 inh: inactive; MrgX1 antagonist: inactive; MrgX1 ag: inactive; MrgX1 allo act: inactive; RGS4 act: inactive

Results for COc1ccc(CC(=O)Nc2cc(=O)n(C)c(=O)n2C)cc1OC ?
RGS4 inh: inactive; MrgX1 antagonist: inactive; MrgX1 ag: inactive; MrgX1 allo act: 6.6*; RGS4 act: inactive; MrgX1 PAM conf: inactive; HEK293 Ca flux: inactive; HEK293 Ca counter: inactive; HEK293 Ca cntr2: inactive

How did Cc1ccc([N+](=O)[O-])cc1S(=O)(=O)Nc1ccc(-c2ccc(N3CCOCC3)nn2)cc1 do in these assays?
RGS4 inh: inactive; MrgX1 antagonist: inactive; MrgX1 ag: inactive; MrgX1 allo act: 29*; RGS4 act: inactive; MrgX1 PAM conf: 8.1%*; HEK293 Ca flux: inactive; HEK293 Ca counter: inactive; HEK293 Ca cntr2: inactive

Results for OCC1CCCN(c2ncnc3scc(-c4ccccc4)c23)C1 (centres undefined) ?
RGS4 inh: inactive; MrgX1 antagonist: inactive; MrgX1 ag: inactive; MrgX1 allo act: 6.5*; RGS4 act: inactive; MrgX1 PAM conf: inactive; HEK293 Ca flux: inactive; HEK293 Ca counter: inactive; HEK293 Ca cntr2: inactive

Results for O=S(=O)(Nc1ncnc2scc(-c3ccc(F)cc3)c12)c1cc(F)ccc1F ?
RGS4 inh: inactive; MrgX1 antagonist: inactive; MrgX1 ag: inactive; MrgX1 allo act: 12*; RGS4 act: inactive; MrgX1 PAM conf: inactive; HEK293 Ca flux: inactive; HEK293 Ca counter: inactive; HEK293 Ca cntr2: inactive

What do the screens show for `O=C(NCc1cccnc1)c1cccc(OC2CCN(Cc3ccc(CO)o3)CC2)c1`?
RGS4 inh: inactive; MrgX1 antagonist: inactive; MrgX1 ag: inactive; MrgX1 allo act: inactive; RGS4 act: inactive

What do the screens show for `O=C(NCCc1csc(-c2cccnc2)n1)c1cccc(Cl)c1`?
RGS4 inh: inactive; MrgX1 antagonist: inactive; MrgX1 ag: inactive; MrgX1 allo act: 9.6*; RGS4 act: inactive; MrgX1 PAM conf: inactive; HEK293 Ca flux: inactive; HEK293 Ca counter: inactive; HEK293 Ca cntr2: inactive

How did COc1cccc(C2C(C(=O)c3cc4cccc(OC)c4o3)=C(O)C(=O)N2c2cc(C)on2)c1OC (centres undefined) do in these assays?
RGS4 inh: inactive; MrgX1 antagonist: inactive; MrgX1 ag: inactive; MrgX1 allo act: inactive; RGS4 act: inactive

Compound activity from PubChem.
